Source: the EternaBench riboswitch data

Tested on: MS2 coat protein
Assay: apparent Kd, MS2 coat protein; higher = weaker binding; RNA-MaP array; FMN 200 µM where present
Procedure, shortened: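 The titrant was SNAP-549-labelled MS2 coat protein, run from 0.7 or 1.5 nM in doubling steps to 3 µM. It was applied to designs transcribed by stalled E. coli RNA polymerase on Illumina sequencing-chip clusters, without ligand first and then with constant ligand, in 100 mM Tris-HCl pH 7.5, 80 mM KCl, 4 mM MgCl2, BSA, DTT, yeast tRNA and Tween-20. The apparent Kd is the median of filtered per-cluster binding-curve fits, with green signal normalised to red-channel RNA signal and control-cluster median Fmax.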

[1] = designed as: ON switch for flavin mononucleotide, no ligand
[2] = ligand present: flavin mononucleotide, designed as: ON switch for flavin mononucleotide
[3] = designed as: OFF switch for flavin mononucleotide, no ligand
[4] = ligand present: flavin mononucleotide, designed as: OFF switch for flavin mononucleotide

In the case of “CAUGUCCUCACAGGAUAUGCUGGACUUUGUCCAGCAGAAGGGUGUUAACAUGAGGAUCACCCAUGUGGACAUGAUAUAUUUAAG”, the “apparent Kd” value [1] is reported as 757 nM and the “apparent Kd” value [2] is reported as 66.2 nM.
“AGACUGAAGCAAGGAUAUUGUAAGGUUAUUGUACAAGAAGGUGCUGUUUAUGUCUCUUAACAUGAGGAUCACCCAUGUUUUGAA” was tested, and the “apparent Kd” value [1] was 19.7 nM and the “apparent Kd” value [2] was 19.1 nM.
In the case of “CGGUUGCGAGGAUAUAUGACAUGUUGCGCCGGAACUCCGCCACAUGAGGAUCACCCAUGUAGAAGGCGCAACUU”, the “apparent Kd” value [3] is reported as 14.4 nM and the “apparent Kd” value [4] is reported as 15.3 nM.
For “UAUUAUGUCAGAGGAUAUAUAAAUAAAUUUAUAACAUGAGGAUCACCCAUGUACUUUAGUAUGAGGUAGAAGGUUGAUAAGAUA”, the “apparent Kd” value [1] was 45.4 nM and the “apparent Kd” value [2] was 26.8 nM.
“CAUUUACAGGGAGGAUAUACAUGAGGAUCACCCAUGUCAUCAUACGAUAUUUCUUUUGUAUGAGUGUAGAAGGCCCAACUACCA” was tested, and the “apparent Kd” value [3] was 10.2 nM and the “apparent Kd” value [4] was 12 nM.
With “AGCAUGUAAGGAUAUGCAAGUGGCACGGAUAGUACCAGAAAGCAGAAGGUACAUGAGGAUCACCCAUGUGCUCC” the “apparent Kd” value [3] was 26.8 nM and the “apparent Kd” value [4] was 94.9 nM.
For “AAACACGGACAUGAGGAUCACCCAUGUGGCGAAAGCCUUGGGAGAAGGAUUAAUGCAAAGCAUAAAUAGGAUAUUCAUACCGUG”, the “apparent Kd” value [1] was 1270 nM and the “apparent Kd” value [2] was 243 nM.
In the case of “GUGUACAGAGGAUAUAUAUGGGCAUGGAAACAUGCAUCUUCACAUGAGGAUCACCCAUGUAGAAGGCUGUACAC”, the “apparent Kd” value [3] is reported as 143 nM and the “apparent Kd” value [4] is reported as 84.6 nM.
In the case of “UGUAGUUCAGGAUAUGAUGUUUAAAACAUGAGGAUCACCCAUGUAGAUCCUGAAUUAACAUCAGAAGGGAAUAUUU”, the “apparent Kd” value [3] is reported as 17.9 nM and the “apparent Kd” value [4] is reported as 46.2 nM.
In the case of “UUCUUGGCAGGAUAUGCUCUUUUAGACAUGAGGAUCACCCAUGUGUUUAUUCUUUUUUUUGCAGAAGGGCCUUAAU”, the “apparent Kd” value [3] is reported as 93.9 nM and the “apparent Kd” value [4] is reported as 88.8 nM.
With “CAUACGUCAGGAUAUCUGAUGUCUAACUUCGGUUAGACAUCAGAGAAGGGACAUGAGGAUCACCCAUGUAUGAA” the “apparent Kd” value [3] was 118 nM and the “apparent Kd” value [4] was 130 nM.
In the case of “AAUCAGUCAGGAUAUCGUUAAUUUAAUUGUUUGUUUUAGUUCGAGAAGGGACAUGAGGAUCACCCAUGUACUUA”, the “apparent Kd” value [3] is reported as 24.8 nM and the “apparent Kd” value [4] is reported as 26.8 nM.
For “GGCGAACGGGCUAACAUGAGGAUCACCCAUGUGGACUCAUGGUAGGAUAUGCUGUACAAAGUACAGCAGAAGGGCCGGUGAGCC”, the “apparent Kd” value [1] was 142 nM and the “apparent Kd” value [2] was 445 nM.
In the case of “GCGUGGUUCUAGAAGGUGCUAGCGAUAAGCUAGCAAGGAUAUAGACAUGAGGAUCACCCAUGUCUUAAAGAAAUGGACACACGC”, the “apparent Kd” value [3] is reported as 5.04 nM and the “apparent Kd” value [4] is reported as 5.55 nM.
With “CGUUAAUAUCGAGGAUAUGUCUAGACACAUGAGGAUCACCCAUGUAUGUGUAUAGAAGGCGAUAUUAACAGCAUGUUACAUCCC” the “apparent Kd” value [1] was 46.6 nM and the “apparent Kd” value [2] was 18.8 nM.
“GGAUAGGACAGAGGAUAUACGUGCUAGAGAUACUAGCAAAAUUUCCACACAUGAGGAUCACCCAUGUAGAAGGCUGUCCUAUCG” was tested, and the “apparent Kd” value [4] was 7.57 nM.
With “UGGUACAUGAGGAUCACCCAUGUAAGAGCCCUCAUGCGAUGUAGAAGGUUAAUGCGAGUAGUGCUAAAGGAUAUACAUGAGUUU” the “apparent Kd” value [3] was 212 nM and the “apparent Kd” value [4] was 173 nM.
In the case of “UCUUAUUGCAAGGAUAUGCUAUUUAUUUUUUUUGCAGAAGGUGCAACAUGAGGAUCACCCAUGUUUCCGGGCAU”, the “apparent Kd” value [3] is reported as 19.2 nM and the “apparent Kd” value [4] is reported as 42.7 nM.
“AUUAUAUAGACAGGAUAUUGAUUAUUAUUUUAACAUGAGGAUCACCCAUGUAGCCUUAUGUAUAACAAGAAGGGUCAUUUAUUA” was tested, and the “apparent Kd” value [3] was 151 nM and the “apparent Kd” value [4] was 190 nM.
“ACUGCAUAGGCAGGAUAUGCAAAAGCAGAUGCAAAGCAUUUGAAUAACACAUGAGGAUCACCCAUGUAGAAGGGCCUGUGCAGU” was tested, and the “apparent Kd” value [3] was 20.1 nM and the “apparent Kd” value [4] was 20.2 nM.
For “GACUCGGGUGCAGGAUAUCCGCCGGAUCGCAGUGGAGAAGGGCGCCAAGCGAACAUGAGGAUCACCCAUGUAUCGGAGUUGAAC”, the “apparent Kd” value [1] was 56.9 nM and the “apparent Kd” value [2] was 10.4 nM.
“AAAAUAAGAACAGGAUAUGUGGGUUCGAAAAGCAAAGCUUUCCACAUGAGGAUCACCCAUGUGCCACAGAAGGGUUCGGGUGAU” was tested, and the “apparent Kd” value [1] was 69.1 nM and the “apparent Kd” value [2] was 27.4 nM.
In the case of “CGAUUUGUAGGAUAUGUAUGAGUAAUCCCUUUUUAUGAAGAACAUGAGGAUCACCCAUGUAGAAGGGCAUUGUA”, the “apparent Kd” value [3] is reported as 19.6 nM and the “apparent Kd” value [4] is reported as 17.6 nM.
In the case of “GUUCUGCCUCCUGCCGGAACAUGAGGAUCACCCAUGUUGCCUGAGGAUAUCCUAUGGCGCCCACAGGAGAAGGCGGGCAACAUA”, the “apparent Kd” value [3] is reported as 38.1 nM and the “apparent Kd” value [4] is reported as 233 nM.
With “GUUCUUCCUGUAAGGAUAUCCAUGUAUCAAUUUAUGGAGAAGGUACAUGAGGAUCACCCAUGUCACCCGCGUUA” the “apparent Kd” value [3] was 20.9 nM and the “apparent Kd” value [4] was 50.7 nM.
In the case of “CUAUGCGGAAUAGGAUAUUCAUUCAUGAGGAUAGAAGAAGGGUUACAUGAGGAUCACCCAUGUAUACACAUGAGGAUCCCUUAC”, the “apparent Kd” value [3] is reported as 162 nM and the “apparent Kd” value [4] is reported as 181 nM.
With “GUUGUGUAUGUAGGAUAUGCGAAGCAAAGCUUCGCAGAAGGACAUGAGGAUCACCCAUGUAUUGCAGCCUGCAAACAGGCUGCU” the “apparent Kd” value [3] was 40.2 nM and the “apparent Kd” value [4] was 170 nM.
With “GUUGGGUGUCAUGUCGCACAUGAGGAUCACCCAUGUAAGAGGUAGGAUAUCCACGAGUAACAAGAGGAGAAGGGCCGUCAGCGU” the “apparent Kd” value [3] was 25.8 nM and the “apparent Kd” value [4] was 32.2 nM.
With “ACGUGACGGUGCGCGAGUGGACGGAGAAGGCAGACAUGAGGAUCACCCAUGUGAGCCUGCUAUUCUGAGGAUAUCCGUCCGCUC” the “apparent Kd” value [3] was 38.8 nM and the “apparent Kd” value [4] was 257 nM.
In the case of “CAUUAAUUGAUUAUUGAAUAUUUACAGGAUAUGUUACAUGAGGAUCACCCAUGUAAAUAUGGGUUACAGAAGGGUAUUUAUAGA”, the “apparent Kd” value [3] is reported as 36.2 nM and the “apparent Kd” value [4] is reported as 32.5 nM.
“GUGCGGUAGGAGAAGGACGGCGGGUUCUUUUCAUACAUGAGGAUCACCCAUGUAGGAUAUCCUACCUCACGCGGCCUACUACAG” was tested, and the “apparent Kd” value [3] was 8.61 nM and the “apparent Kd” value [4] was 13.5 nM.
“GUGGCCUAGGCACAGGAUAUGUUGCUCGUAACAUGAGGAUCACCCAUGUGCCUAUGAGAUUUAAUGCAGAAGGGUGCACGCCACG” was tested, and the “apparent Kd” value [1] was 173 nM and the “apparent Kd” value [2] was 17.1 nM.
For “AGUCAUUUACAGAAGGGUAGUUGGGUUAUACAUGAGGAUCACCCAUGUUUUACAGGAUAUGUGUUUUGUUACUAUUAAAGUUCA”, the “apparent Kd” value [3] was 65.7 nM and the “apparent Kd” value [4] was 120 nM.
“GACGAGUGAGGAUAUGGUGAGUAGUGCCUGAGCGCUGCUCACCAGAAGGCACAUGAGGAUCACCCAUGUAUGUC” was tested, and the “apparent Kd” value [3] was 13.5 nM and the “apparent Kd” value [4] was 17.6 nM.
For “GAUCCACAUGAGGAUCACCCAUGUGAGGAUAUGAUACUAUGUACUUCGGUACAUAGUAUCAGAAGGCAUAUUGA”, the “apparent Kd” value [3] was 44 nM and the “apparent Kd” value [4] was 75.7 nM.
“CUAAGGGAUUGCUCGAAGACAUGAGGAUCACCCAUGUAGGCGAGAAGGGCGGCGACUUUAGCGCUGCAGGAUAUCGACUGCAGU” was tested, and the “apparent Kd” value [3] was 9 nM and the “apparent Kd” value [4] was 10.1 nM.
“GGACGUCACAUGAACAUGAGGAUCACCCAUGUAAAUUCUCAUGAGGAUAUGGUUCCUAAUUGGAACCAGAAGGCAUGGACGUCC” was tested, and the “apparent Kd” value [1] was 1450 nM and the “apparent Kd” value [2] was 408 nM.
For “GUCGUGUUAGGAUAUGGCGGCGGCGGCGUUUGUUGUUGUUGUUAGAAGGAACAUGAGGAUCACCCAUGUAUGAC”, the “apparent Kd” value [3] was 43.4 nM and the “apparent Kd” value [4] was 119 nM.
With “CACGAUGAUGUAGGAUAUAUGCUGGAAUACAGCAUAGAAGGACAUGAGGAUCACCCAUGUAAAGUGCCUCCAAAUAACAUCGUG” the “apparent Kd” value [3] was 18.5 nM and the “apparent Kd” value [4] was 44.5 nM.
For “AAAAAAAAUGUGUAGGAUAUCAGUAAAAAUACAUGAGGAUCACCCAUGUUCAAAAAAAAAAAAACUGAGAAGGACGUGGAUGGUCC”, the “apparent Kd” value [1] was 79 nM and the “apparent Kd” value [2] was 59.9 nM.
With “AAAAGACAUGAGGAUCACCCAUGUGAAAACGUAGGAGGAUAUGUAUGGAAACCAUACUGUACAGAAGGCCUUUGUC” the “apparent Kd” value [1] was 28.1 nM and the “apparent Kd” value [2] was 29.7 nM.
In the case of “AUGUACCGGUGAGGAUAUUUUUAAUAGAGCUUUAUGAUAUACAUGAGGAUCACCCAUGUUACGUUAAAGAAGGCAUCGGAUUAA”, the “apparent Kd” value [3] is reported as 21 nM and the “apparent Kd” value [4] is reported as 15.9 nM.
